pIC50: −log10 of the molar value. ≈ marks a conversion by molar mass, not a printed value.
Experiments:
Trichophyton rubrum = experiment: Antifungal activity against Trichophyton rubrum IFO 9185; assay type: functional
Aspergillus fumigatus = experiment: Antifungal activity against Aspergillus fumigatus HIC 6094; assay type: functional
Micrococcus luteus = experiment: Antibacterial activity against Micrococcus luteus IFC 12708; assay type: functional
Bacillus subtilis = experiment: Antibacterial activity against Bacillus subtilis ATCC 6633; assay type: functional
Proteus vulgaris = experiment: Antibacterial activity against Proteus vulgaris ATCC 3851; assay type: functional
[1] = system: Salmonella enterica subsp. enterica; experiment: Antibacterial activity against Salmonella Typhimurium ATCC 14028; assay type: functional, Salmonella enterica subsp. enterica serovar Typhimurium
Staphylococcus aureus [2] = experiment: Antibacterial activity against methicillin-resistant Staphylococcus aureus ATCC 43300; assay type: functional
Staphylococcus aureus [3] = experiment: Antibacterial activity against methicillin-resistant Staphylococcus aureus ATCC 700787; assay type: functional
Staphylococcus aureus [4] = experiment: Antibacterial activity against methicillin-resistant Staphylococcus aureus ATCC 700788; assay type: functional
HCT-116 = experiment: Cytotoxicity against human HCT116 cells; assay type: functional, cell-based
Procedure, shortened: (§1)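 Cell proliferation inhibition measured by MTT assay; the value is reported as IC50 in µM.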

A549 = experiment: Cytotoxicity against human A549 cells; assay type: functional, cell-based; procedure, shortened: as §1
AGS = experiment: Cytotoxicity against human AGS cells; assay type: functional, cell-based; procedure, shortened: as §1
DU-145 = experiment: Cytotoxicity against human DU145 cells; assay type: functional, cell-based; procedure, shortened: as §1
MCF7 = experiment: Cytotoxicity against human MCF7 cells; assay type: functional, cell-based; procedure, shortened: as §1
HepG2 = experiment: Cytotoxicity against human HepG2 cells; assay type: functional, cell-based; procedure, shortened: as §1

Row | SMILES | MIC (Trichophyton rubrum) [µg/mL] | MIC (Aspergillus fumigatus) [µg/mL] | MIC (Micrococcus luteus) [µg/mL] | MIC (Bacillus subtilis) [µg/mL] | MIC (Proteus vulgaris) [µg/mL] | MIC [1] [µg/mL] | MIC (Staphylococcus aureus [2]) [µg/mL] | MIC (Staphylococcus aureus [3]) [µg/mL] | MIC (Staphylococcus aureus [4]) [µg/mL] | pIC50 (HCT-116) | pIC50 (A549) | pIC50 (AGS) | pIC50 (DU-145) | pIC50 (MCF7) | pIC50 (HepG2)
1 | C[C@@H]1[C@H](O)[C@@H](C)/C=C/C=C/C=C/C=C/C=C/C=C/C=C/[C@H](O[C@@H]2O[C@H](C)[C@@H](O)[C@H](N)[C@@H]2O)C[C@@H]2O[C@](O)(C[C@@H](O)C[C@@H](O)[C@H](O)CC[C@@H](O)C[C@@H](O)CC(=O)O[C@H]1C)C[C@H](O)[C@H]2C(=O)O [AMPHOTERICIN B] | 1.56 (≈ 1.69 µM) | – | – | – | – | – | – | – | – | – | – | – | – | – | –
2 | CN1C(=O)[C@@]23Cc4ccc([N+](=O)[O-])cc4N2C(=O)[C@@]1(CO)SS3 [GLIONITRIN A] | 12.5 (≈ 35.4 µM) | 12.5 (≈ 35.4 µM) | 0.78 (≈ 2.21 µM) | 6.25 (≈ 17.7 µM) | 3.13 (≈ 8.86 µM) | 3.13 (≈ 8.86 µM) | 0.78 (≈ 2.21 µM) | 0.78 (≈ 2.21 µM) | 0.78 (≈ 2.21 µM) | 6.09 | 6.26 | 6.35 | 6.62 | 5.70 | 5.64
3 | CC1(C)S[C@@H]2[C@H](NC(=O)[C@H](N)c3ccccc3)C(=O)N2[C@H]1C(=O)O [AMPICILLIN] | – | – | 0.78 (≈ 2.23 µM) | 3.13 (≈ 8.96 µM) | 1.56 (≈ 4.46 µM) | 12.5 (≈ 35.8 µM) | 12.5 (≈ 35.8 µM) | 12.5 (≈ 35.8 µM) | 25 (≈ 71.5 µM) | – | – | – | – | – | –

— ChEMBL document CHEMBL1151987, “Glionitrin A, an antibiotic-antitumor metabolite derived from competitive interaction between abandoned mine microbes” (J Nat Prod, 2009)
